Test results as given in ChEMBL document CHEMBL1641417, “Cytotoxicity and topoisomerase I/II inhibition of glycosylated 2-phenyl-indoles, 2-phenyl-benzo[b]thiophenes and 2-phenyl-benzo[b]furans” (Bioorg Med Chem, 2011).

What was measured:
HepG2 [1] = experiment: Cytotoxicity against human HepG2 cells assessed as cell viability at 25 uM after 24 hrs by MTS assay; type: functional; settings: HepG2, 24 h, read-out: Activity
[2] = Cytotoxicity against human CRL7761 cells after 3 days by MTS assay; type: cell-based; settings: 72 h
Method in brief: (§1)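 Non-tumour cells were CRL-7761 human skin, Vero monkey kidney (DMEM high glucose, 5% FBS, 10 mM HEPES) and NIH/3T3 mouse (DMEM, 10% calf serum). Cells were seeded, left 24 h, then switched to serum-free DMEM-F12 with albumin, transferrin and insulin, with or without compound. Exposure was 3 days at 37 °C.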

Vero = experiment: Cytotoxicity against african green monkey Vero cells after 3 days by MTS assay; type: cell-based; settings: Chlorocebus sabaeus, 72 h; method in brief: as §1
[3] = Cytotoxicity against mouse NIH/3T3 cells after 3 days by MTS assay; type: cell-based; settings: NIH3T3, 72 h; method in brief: as §1
[4] = target: T1, DNA topoisomerase 1 (Homo sapiens) (UniProt P11387); experiment: Inhibition of human recombinant DNA topoisomerase 1-mediated DNA cleavage assessed as decrease in relaxation of supercoiled plasmid substrate DNA at 100 uM after 30 mins by agarose gel electrophoresis
T1 sequence (whole entry): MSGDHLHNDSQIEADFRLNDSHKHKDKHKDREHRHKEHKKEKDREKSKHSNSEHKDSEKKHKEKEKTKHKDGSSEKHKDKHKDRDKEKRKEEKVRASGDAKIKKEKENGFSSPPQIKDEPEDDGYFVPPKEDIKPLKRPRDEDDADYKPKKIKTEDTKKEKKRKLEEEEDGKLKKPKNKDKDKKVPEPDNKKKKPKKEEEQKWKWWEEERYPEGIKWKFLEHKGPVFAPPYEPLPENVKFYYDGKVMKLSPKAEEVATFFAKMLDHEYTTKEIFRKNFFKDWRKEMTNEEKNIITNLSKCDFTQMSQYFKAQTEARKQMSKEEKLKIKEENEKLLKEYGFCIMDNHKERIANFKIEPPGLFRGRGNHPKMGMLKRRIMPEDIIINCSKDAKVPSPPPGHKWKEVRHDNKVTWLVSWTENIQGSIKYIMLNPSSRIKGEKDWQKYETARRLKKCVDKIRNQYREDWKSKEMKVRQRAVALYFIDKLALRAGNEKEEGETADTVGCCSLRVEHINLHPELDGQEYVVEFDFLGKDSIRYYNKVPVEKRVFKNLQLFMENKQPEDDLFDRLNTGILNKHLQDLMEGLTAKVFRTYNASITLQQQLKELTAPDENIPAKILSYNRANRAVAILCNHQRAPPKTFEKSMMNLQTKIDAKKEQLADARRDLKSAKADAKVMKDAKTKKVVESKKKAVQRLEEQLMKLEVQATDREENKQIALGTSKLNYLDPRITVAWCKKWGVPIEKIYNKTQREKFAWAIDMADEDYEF

[5] = target: DNA topoisomerase 2-alpha (Homo sapiens) (UniProt P11388); experiment: Inhibition of human recombinant DNA topoisomerase 2alpha-mediated DNA cleavage assessed as decrease in relaxation of supercoiled plasmid substrate DNA at 100 uM after 30 mins by agarose gel electrophoresis
MCF7 [6] = experiment: Cytotoxicity against human MCF7 cells after 72 hrs by MTS assay; settings: MCF7, 72 h
HT-29 [7] = experiment: Cytotoxicity against human HT-29 cells after 72 hrs by MTS assay; settings: HT-29, 72 h
HepG2 [8] = experiment: Cytotoxicity against human HepG2 cells after 72 hrs by MTS assay; settings: HepG2, 72 h
Nucleic Acid = experiment: Binding affinity to DNA by ethidium bromide staining-based FID assay; set-up: concentration or dose not given beside the values
MCF7 [9] = experiment: Cytotoxicity against human MCF7 cells at 25 uM after 72 hrs by MTS assay
HT-29 [10] = experiment: Cytotoxicity against human HT-29 cells at 25 uM after 72 hrs by MTS assay
HepG2 [11] = experiment: Cytotoxicity against human HepG2 cells at 25 uM after 72 hrs by MTS assay
MCF7 [12] = experiment: Cytotoxicity against human MCF7 cells assessed as cell viability at 25 uM after 72 hrs by MTS assay; settings: MCF7, 72 h
HT-29 [13] = experiment: Cytotoxicity against human HT-29 cells assessed as cell viability at 25 uM after 72 hrs by MTS assay; settings: HT-29, 72 h
MCF7 [14] = experiment: Cytotoxicity against human MCF7 cells assessed as cell viability at 100 uM after 72 hrs by MTS assay; settings: MCF7, 72 h
HT-29 [15] = experiment: Cytotoxicity against human HT-29 cells assessed as cell viability at 100 uM after 72 hrs by MTS assay; settings: HT-29, 72 h
HepG2 [16] = experiment: Cytotoxicity against human HepG2 cells assessed as cell viability at 100 uM after 72 hrs by MTS assay; settings: HepG2, 72 h

Chain of DNA topoisomerase 2-alpha (Homo sapiens) (P11388 whole entry): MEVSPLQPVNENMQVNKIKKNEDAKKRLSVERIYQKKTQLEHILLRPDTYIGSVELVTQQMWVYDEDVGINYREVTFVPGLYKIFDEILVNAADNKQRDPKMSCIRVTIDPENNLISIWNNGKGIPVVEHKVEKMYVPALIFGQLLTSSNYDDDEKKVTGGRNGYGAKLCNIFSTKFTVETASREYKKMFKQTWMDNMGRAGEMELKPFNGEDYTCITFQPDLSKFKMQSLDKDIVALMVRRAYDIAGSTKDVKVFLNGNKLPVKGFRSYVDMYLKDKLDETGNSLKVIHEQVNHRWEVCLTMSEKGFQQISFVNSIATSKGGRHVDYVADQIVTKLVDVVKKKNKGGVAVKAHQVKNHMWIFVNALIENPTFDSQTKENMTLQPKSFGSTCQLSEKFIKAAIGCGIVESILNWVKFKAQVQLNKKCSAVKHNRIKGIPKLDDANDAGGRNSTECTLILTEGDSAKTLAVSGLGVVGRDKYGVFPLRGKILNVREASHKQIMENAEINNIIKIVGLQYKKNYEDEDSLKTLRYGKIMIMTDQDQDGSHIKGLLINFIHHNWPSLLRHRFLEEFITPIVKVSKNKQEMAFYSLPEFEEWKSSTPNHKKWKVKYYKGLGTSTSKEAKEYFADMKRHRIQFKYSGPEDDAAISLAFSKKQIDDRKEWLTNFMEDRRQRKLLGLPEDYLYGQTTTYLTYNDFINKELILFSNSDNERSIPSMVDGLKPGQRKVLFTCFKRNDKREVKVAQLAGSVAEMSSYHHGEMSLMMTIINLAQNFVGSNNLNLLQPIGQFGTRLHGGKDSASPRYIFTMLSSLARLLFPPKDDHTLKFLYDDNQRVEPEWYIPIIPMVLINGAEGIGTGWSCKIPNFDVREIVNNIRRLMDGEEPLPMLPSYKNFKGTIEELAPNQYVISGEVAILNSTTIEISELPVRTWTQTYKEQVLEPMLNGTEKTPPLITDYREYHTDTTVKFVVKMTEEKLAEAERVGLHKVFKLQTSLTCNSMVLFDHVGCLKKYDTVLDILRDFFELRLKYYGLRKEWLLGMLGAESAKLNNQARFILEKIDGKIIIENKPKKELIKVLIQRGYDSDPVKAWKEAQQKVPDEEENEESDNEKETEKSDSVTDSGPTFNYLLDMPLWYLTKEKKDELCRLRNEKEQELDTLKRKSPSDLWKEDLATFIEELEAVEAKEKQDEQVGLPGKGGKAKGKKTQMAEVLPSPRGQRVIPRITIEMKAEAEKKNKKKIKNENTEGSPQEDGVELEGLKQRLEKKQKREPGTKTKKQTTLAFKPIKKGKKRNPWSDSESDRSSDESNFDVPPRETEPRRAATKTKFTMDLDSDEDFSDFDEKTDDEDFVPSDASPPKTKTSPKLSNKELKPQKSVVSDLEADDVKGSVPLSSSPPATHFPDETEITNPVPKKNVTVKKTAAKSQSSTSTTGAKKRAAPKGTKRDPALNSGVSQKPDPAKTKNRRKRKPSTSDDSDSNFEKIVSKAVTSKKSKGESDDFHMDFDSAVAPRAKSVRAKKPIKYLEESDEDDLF

inhibition [4] [%]	inhibition [5] [%]	Activity (Nucleic Acid) [%]	SMILES	viability at 25 µM (HepG2 [1]) [%]	IC50 [2] [µM]	IC50 (Vero) [µM]	IC50 [3] [µM]	IC50 (MCF7 [6]) [µM]	IC50 (HT-29 [7]) [µM]	IC50 (HepG2 [8]) [µM]	Activity (MCF7 [9]) [%]	Activity (HT-29 [10]) [%]	Activity (HepG2 [11]) [%]	viability at 25 µM (MCF7 [12]) [%]	viability at 25 µM (HT-29 [13]) [%]	viability at 100 µM (MCF7 [14]) [%]	viability at 100 µM (HT-29 [15]) [%]	viability at 100 µM (HepG2 [16]) [%]
4	39.5	78.4	C[C@@H]1O[C@@H](OCC#Cc2c(-c3ccccc3)[nH]c3ccccc23)CC[C@@H]1N	< 1	24	20.5	14.7	10.8	9.2	11.4	100	100	100	< 1	< 1	–	–	–
–	–	–	Ic1c(-c2ccccc2)[nH]c2ccccc12	–	–	–	–	–	–	–	–	–	–	–	–	103	91	91
8.8	7.1	76.7	C[C@@H]1O[C@@H](OCC#Cc2c(-c3ccccc3)[nH]c3ccccc23)C[C@H](N)[C@@H]1O	< 1	–	–	–	15.9	14	12.9	100	100	100	< 1	< 1	–	–	–
–	–	–	OCC#Cc1c(-c2ccccc2)sc2ccccc12	97	–	–	–	–	–	–	–	–	–	90	68	37	8	17
–	–	–	c1ccc(-c2cc3ccccc3s2)cc1	–	–	–	–	–	–	–	–	–	–	–	–	113	81	88
–	–	–	OCC#Cc1c(-c2ccccc2)oc2ccccc12	88	–	–	–	–	–	–	–	–	–	86	86	2	< 1	< 1
–	–	–	Cc1ccc(S(=O)(=O)n2c(-c3ccccc3)c(C#CCO)c3ccccc32)cc1	58	–	–	–	–	–	–	100	100	100	87	26	55	9	37
25.5	5.5	50.5	C[C@@H]1O[C@@H](OCC#Cc2c(-c3ccccc3)oc3ccccc23)C[C@H](N)[C@H]1O	< 1	> 25	10.6	6.5	5.4	6.5	7.7	100	100	100	< 1	< 1	–	–	–
–	–	–	Cc1ccc(S(=O)(=O)n2c(-c3ccccc3)c(I)c3ccccc32)cc1	–	–	–	–	–	–	–	–	–	–	–	–	114	82	90
–	–	–	c1ccc(-c2cc3ccccc3[nH]2)cc1 [2-PHENYL-1H-INDOLE]	–	–	–	–	–	–	–	–	–	–	–	–	72	75	71
–	–	–	C#CCO[C@H]1CC[C@H](N)[C@H](C)O1	–	–	–	–	–	–	–	–	–	–	–	–	107	99	112
